Data published in ChEMBL document CHEMBL1152834, “Synthesis and potential anticonvulsant activity of new N-3-substituted 5,5-cyclopropanespirohydantoins” (2009).

Key:
Assay type in all cases: functional
Mus musculus [1] = experiment: Anticonvulsant activity in mouse assessed as inhibition of maximal electroshock-induced seizures at 30 mg/kg, po
How it was run: (§1)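 Male Kunming mice (20 ± 2.0 g), 10 per group, given test agent orally as a suspension in 0.5% carboxymethyl cellulose–0.9% saline. After 1 h, a 25 mA shock was delivered through ear electrodes for 0.25 s. Protection was scored as abolition of the hind limb tonic extensor component. Results are given as animals protected/animals tested.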

Mus musculus [2] = experiment: Anticonvulsant activity in mouse assessed as inhibition of maximal electroshock-induced seizures at 7.5 mg/kg, po; how it was run: as §1
Mus musculus [3] = experiment: Anticonvulsant activity in mouse assessed as inhibition of maximal electroshock-induced seizures at 15 mg/kg, po; how it was run: as §1
Mus musculus [4] = experiment: Anticonvulsant activity in mouse assessed as inhibition of subcutaneous pentylenetetrazole-induced seizures at 20 mg/kg, po
How it was run: (§2)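 Male Kunming mice (20 ± 2.0 g) received oral test agent suspended in 0.5% carboxymethyl cellulose–0.9% saline. Pentylenetetrazole 70 mg/kg in 0.9% saline was then injected subcutaneously in the scruff of the neck. Protection meant no threshold seizure, i.e. no single clonic spasm episode lasting at least 5 s.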

Mus musculus [5] = experiment: Anticonvulsant activity in mouse assessed as inhibition of subcutaneous pentylenetetrazole-induced seizures at 80 mg/kg, po; how it was run: as §2
Mus musculus [6] = experiment: Anticonvulsant activity in mouse assessed as inhibition of subcutaneous pentylenetetrazole-induced seizures at 40 mg/kg, po; how it was run: as §2

O=C1N=C(O)NC1(c1ccccc1)c1ccccc1 [PHENYTOIN SODIUM]
inhibition in vivo at 30 mg/kg (Mus musculus [1]): 90% | inhibition in vivo at 7.5 mg/kg (Mus musculus [2]): 20% | inhibition in vivo at 15 mg/kg (Mus musculus [3]): 50%

CC1(C)CC12NC(=O)N(c1ccc(F)cc1)C2=O (stereo not drawn)
inhibition in vivo at 20 mg/kg (Mus musculus [4]): 30% | inhibition in vivo at 30 mg/kg (Mus musculus [1]): 80% | inhibition in vivo at 7.5 mg/kg (Mus musculus [2]): 30% | inhibition in vivo at 15 mg/kg (Mus musculus [3]): 50% | inhibition in vivo at 80 mg/kg (Mus musculus [5]): 70% | inhibition in vivo at 40 mg/kg (Mus musculus [6]): 50%

CCC(CO)N1C(=O)NC2(CC2(C)C)C1=O (stereo not drawn)
inhibition in vivo at 20 mg/kg (Mus musculus [4]): 20% | inhibition in vivo at 30 mg/kg (Mus musculus [1]): 90% | inhibition in vivo at 7.5 mg/kg (Mus musculus [2]): 30% | inhibition in vivo at 15 mg/kg (Mus musculus [3]): 50% | inhibition in vivo at 80 mg/kg (Mus musculus [5]): 70% | inhibition in vivo at 40 mg/kg (Mus musculus [6]): 40%

COc1ccc(N2C(=O)NC3(CC3(C)C)C2=O)cc1 (stereo not drawn)
inhibition in vivo at 30 mg/kg (Mus musculus [1]): 60%

Cc1ccc(N2C(=O)NC3(CC3(C)C)C2=O)cc1 (stereo not drawn)
inhibition in vivo at 30 mg/kg (Mus musculus [1]): 50%

CC1(C)CC12NC(=O)NC2=O (stereo not drawn)
inhibition in vivo at 30 mg/kg (Mus musculus [1]): 50%

CN1C(=O)NC2(CC2(C)C)C1=O (stereo not drawn)
inhibition in vivo at 20 mg/kg (Mus musculus [4]): 20% | inhibition in vivo at 30 mg/kg (Mus musculus [1]): 90% | inhibition in vivo at 7.5 mg/kg (Mus musculus [2]): 40% | inhibition in vivo at 15 mg/kg (Mus musculus [3]): 50% | inhibition in vivo at 80 mg/kg (Mus musculus [5]): 60% | inhibition in vivo at 40 mg/kg (Mus musculus [6]): 30%

CC1(C)CC12NC(=O)N(c1ccc([N+](=O)[O-])cc1)C2=O (stereo not drawn)
inhibition in vivo at 30 mg/kg (Mus musculus [1]): 60%

CC1(C)CC12NC(=O)N(c1cc(Cl)cc(Cl)c1)C2=O (stereo not drawn)
inhibition in vivo at 30 mg/kg (Mus musculus [1]): 50%

CC(C)N1C(=O)NC2(CC2(C)C)C1=O (stereo not drawn)
inhibition in vivo at 30 mg/kg (Mus musculus [1]): 70%

CC1(C)CC12NC(=O)N(c1ccccc1)C2=O (stereo not drawn)
inhibition in vivo at 20 mg/kg (Mus musculus [4]): 20% | inhibition in vivo at 30 mg/kg (Mus musculus [1]): 80% | inhibition in vivo at 7.5 mg/kg (Mus musculus [2]): 20% | inhibition in vivo at 15 mg/kg (Mus musculus [3]): 40% | inhibition in vivo at 80 mg/kg (Mus musculus [5]): 60% | inhibition in vivo at 40 mg/kg (Mus musculus [6]): 40%

CCCC(CCC)C(=O)O [VALPROATE SODIUM]
inhibition in vivo at 20 mg/kg (Mus musculus [4]): 30% | inhibition in vivo at 80 mg/kg (Mus musculus [5]): 80% | inhibition in vivo at 40 mg/kg (Mus musculus [6]): 50%

CC1(C)CC12NC(=O)N(Cc1ccccc1)C2=O (stereo not drawn)
inhibition in vivo at 30 mg/kg (Mus musculus [1]): 70%

CCCCN1C(=O)NC2(CC2(C)C)C1=O (stereo not drawn)
inhibition in vivo at 20 mg/kg (Mus musculus [4]): 30% | inhibition in vivo at 30 mg/kg (Mus musculus [1]): 90% | inhibition in vivo at 7.5 mg/kg (Mus musculus [2]): 20% | inhibition in vivo at 15 mg/kg (Mus musculus [3]): 50% | inhibition in vivo at 80 mg/kg (Mus musculus [5]): 60% | inhibition in vivo at 40 mg/kg (Mus musculus [6]): 40%
